Measurements gathered from unrelated publications.
Compare with care: the assays were run in different laboratories.
Target: Serine/threonine-protein kinase Chk1 (CHEK1, Homo sapiens, UniProt O14757)
Residues used in one study (O14757 1-476): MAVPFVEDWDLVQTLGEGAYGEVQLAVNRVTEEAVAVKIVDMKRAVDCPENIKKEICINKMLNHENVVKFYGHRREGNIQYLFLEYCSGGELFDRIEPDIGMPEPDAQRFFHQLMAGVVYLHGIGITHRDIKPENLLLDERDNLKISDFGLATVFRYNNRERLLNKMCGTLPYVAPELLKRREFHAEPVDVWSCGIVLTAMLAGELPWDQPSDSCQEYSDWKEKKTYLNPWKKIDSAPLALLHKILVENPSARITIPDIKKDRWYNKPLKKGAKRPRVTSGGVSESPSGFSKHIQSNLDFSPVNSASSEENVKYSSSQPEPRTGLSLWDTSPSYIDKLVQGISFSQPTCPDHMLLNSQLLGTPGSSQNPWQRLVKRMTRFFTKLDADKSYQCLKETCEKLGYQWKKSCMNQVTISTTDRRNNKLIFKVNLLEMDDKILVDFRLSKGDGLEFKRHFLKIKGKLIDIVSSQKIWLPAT

O=c1[nH]c2ccccc2n1C1CCN(Cc2ccc(-c3[nH]c4cc5ncnc5cc4nc3-c3ccccc3)cc2)CC1  remaining signal (cell-free assay; 0.5 µM): 107%
C#Cc1n[nH]c2c(-c3cn([C@@H](C)c4ccccc4)c(=O)[nH]c3=O)cc(F)cc12  inhibition (enzyme activity; inhibitor; 0.1 µM): -1.2%
Cn1cc(-c2cc(F)cc(N3CCn4c(cc5c4CCCC5)C3=O)c2CO)cc(Nc2ccc(N3CCN(C4COC4)CC3)cn2)c1=O  inhibition (enzyme activity; inhibitor; 0.1 µM): 2%
Cn1cncc1[C@@](O)(COc1ccc(C#N)cc1-c1ccc(OC(F)(F)F)cc1)c1ccc(C#N)cc1  remaining binding (cell-free assay; competition with immobilised ligand; 1 µM): 100%
Nc1ncc(-c2nc(N3CCOCC3)nc(N3CCOCC3)n2)c(C(F)F)n1  remaining binding (binding; competition with immobilised ligand; 10 µM): 67%
Cc1nn(C)cc1-c1nc2c(N3CCN(Cc4ccc(Cl)cc4)CC3)c(Cl)cnc2[nH]1  remaining binding (binding; competition with immobilised ligand; 1 µM): 100%
COc1ncccc1-c1cnn2ccc(N3CCN(C(=O)OC(C)C)CC3)nc12  remaining binding (binding; competition with immobilised ligand; 1 µM): 100%
Cn1cc(-c2cccc(N3CCc4c(sc5c4CC(C)(C)C5)C3=O)c2CO)cc(Nc2ccncn2)c1=O  inhibition (enzyme activity; inhibitor; 1 µM): 1%
CC(C)(C)c1cc(C=C(C#N)C#N)cc(Br)c1O  remaining activity (enzyme activity; inhibitor; 0.5 µM): 100%
C#Cc1n[nH]c2c(-c3cn([C@@H](C)c4ccccn4)c(=O)[nH]c3=O)cc(F)cc12  inhibition (enzyme activity; inhibitor; 0.1 µM): -3.2%
COc1cc(Nc2ncc(F)c(Nc3ccc4c(n3)NC(=O)C(C)(C)O4)n2)cc(OC)c1OC  inhibition (binding; competition with immobilised ligand; 10 µM): 62%
